Values after ≈ are worked out from the molar mass of the structure shown. A value given as a limit tells only on which side of the number the result lay.

The text below walks through data of ChEMBL document CHEMBL1141647, “Novel ofloxacin derivatives: synthesis, antimycobacterial and toxicological evaluation” (Bioorg Med Chem Lett, 2008).

One series relates to Vero. Put plainly: Cytotoxicity against african green monkey Vero cells after 72 hrs by MTT assay. The note with it: Chlorocebus sabaeus. Type of series: cell-based. The procedure, abridged:
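Vero cells exposed for 72 h; tested up to 62.5 µg/mL. Viability was read as cellular conversion of MTT to formazan, and IC50 was reported in µM.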

Series [1] deals with Mycolicibacterium smegmatis. Put plainly: Antimycobacterial activity against Mycobacterium smegmatis ATCC 14468 by agar dilution method. The series is classed as functional. The procedure, abridged: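 MC² (M. smegmatis) growth inhibition; MIC99 taken as the lowest concentration giving complete inhibition of bacterial growth, in µM.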
For series [2], the system named is Mycobacterium tuberculosis. Put plainly: Antimycobacterial activity against Mycobacterium tuberculosis H37Rv by agar dilution method. Type of series: functional. The procedure, abridged: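 MIC99 was taken as the lowest concentration giving complete inhibition of bacterial growth.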
The next series deals with DNA gyrase subunit A (Mycolicibacterium smegmatis, UniProt Q59556). Put plainly: Inhibition of Mycobacterium smegmatis DNA gyrase. In short, it runs like this: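 Inhibition of DNA supercoiling by M. smegmatis (MC²) gyrase, run under standard assay conditions. Varying compound amounts were tested against a fixed amount of enzyme, and IC50 was derived from that series. Relaxed circular DNA served as marker, 5% DMSO as solvent control, and moxifloxacin at 5 µg/mL as positive control.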
DNA gyrase subunit A, sequence (Q59556 whole entry): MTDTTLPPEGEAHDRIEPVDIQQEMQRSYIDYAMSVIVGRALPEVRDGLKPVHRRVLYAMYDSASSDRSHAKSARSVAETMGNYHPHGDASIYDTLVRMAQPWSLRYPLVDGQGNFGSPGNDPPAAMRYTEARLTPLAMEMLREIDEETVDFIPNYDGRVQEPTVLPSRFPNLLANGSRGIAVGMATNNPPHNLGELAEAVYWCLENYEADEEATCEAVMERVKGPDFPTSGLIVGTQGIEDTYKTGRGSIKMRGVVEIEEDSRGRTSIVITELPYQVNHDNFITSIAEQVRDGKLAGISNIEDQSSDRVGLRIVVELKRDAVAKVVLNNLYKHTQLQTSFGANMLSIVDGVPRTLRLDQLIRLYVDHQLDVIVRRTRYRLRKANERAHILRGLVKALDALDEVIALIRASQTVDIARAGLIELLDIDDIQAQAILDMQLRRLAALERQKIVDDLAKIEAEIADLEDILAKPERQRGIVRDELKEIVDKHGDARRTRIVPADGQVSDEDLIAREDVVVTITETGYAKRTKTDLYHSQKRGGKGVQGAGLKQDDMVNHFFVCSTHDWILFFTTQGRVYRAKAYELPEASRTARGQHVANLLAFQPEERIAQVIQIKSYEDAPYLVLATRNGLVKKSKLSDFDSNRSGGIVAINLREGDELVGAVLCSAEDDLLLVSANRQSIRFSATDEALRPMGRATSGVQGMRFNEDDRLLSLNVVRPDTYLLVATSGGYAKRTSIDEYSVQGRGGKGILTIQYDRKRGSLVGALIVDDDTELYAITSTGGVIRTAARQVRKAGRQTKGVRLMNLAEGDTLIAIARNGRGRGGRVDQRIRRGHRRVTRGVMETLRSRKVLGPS

Series [3] deals with Mus musculus. Put plainly: Phototoxic effect in mouse assessed as ear thickness at 140 mg/kg administered before UV light exposure relative to control. More on the design: dose 140 mg/kg. The conditions noted are these: in vivo. The series is classed as ADME, organism-based. In short, it runs like this:
(§1)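 Mice dosed at 140 mg/kg and exposed to UV immediately after dosing. Irradiation ended at 4 h. Ear thickness (mm) was measured at 0 (pre-dose), 4, 24, 48, 72 and 96 h, left and right ears averaged, mean ± SEM. Comparison was against vehicle controls (0.5% aqueous sodium carboxymethylcellulose, 10 mL/kg) and against the 0 h reading.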

Series [4] relates to Mus musculus. Put plainly: Phototoxic effect in UV light irradiated mouse assessed as number of mouse bearing erythema at 140 mg/kg, after 48 hrs relative to control. The series is classed as ADME, organism-based. Details: dose 140 mg/kg. The conditions noted are these: in vivo. In short, it runs like this: (§2)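 Mice received 140 mg/kg and were UV-irradiated immediately after dosing, irradiation ending at 4 h. Both ears were scored for erythema at 0, 4, 24, 48, 72 and 96 h, counted as the number of mice with erythema. Vehicle control was 0.5% aqueous sodium carboxymethylcellulose at 10 mL/kg.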

For series [5], the system named is Mus musculus. Put plainly: Phototoxic effect in UV light irradiated mouse assessed as ear thickness at 140 mg/kg, after 96 hrs relative to control. The series is classed as ADME, organism-based. The note with it: in vivo. Details: dose 140 mg/kg. In short, it runs like this: as §1
For series [6], the system named is Mus musculus. Put plainly: Phototoxic effect in UV light irradiated mouse assessed as ear thickness at 140 mg/kg, after 24 hrs relative to control. Type of series: ADME, organism-based. More on the design: dose 140 mg/kg. The conditions noted are these: in vivo. In short, it runs like this: as §1
In series [7] the test system is Mus musculus. Put plainly: Phototoxic effect in mouse assessed as number of mouse bearing erythema at 140 mg/kg administered before UV light exposure relative to control. The series is classed as ADME, organism-based. Details: dose 140 mg/kg. The note with it: in vivo. In short, it runs like this: as §2
Series [8] deals with Mus musculus. Put plainly: Phototoxic effect in UV light irradiated mouse assessed as number of mouse bearing erythema at 140 mg/kg, after 24 hrs relative to control. Type of series: ADME, organism-based. More on the design: dose 140 mg/kg. The conditions noted are these: in vivo. The procedure, abridged: as §2
The test system of series [9] is Mus musculus. Put plainly: Phototoxic effect in UV light irradiated mouse assessed as ear thickness at 140 mg/kg, after 4 hrs relative to control. Type of series: ADME, organism-based. More on the design: dose 140 mg/kg. The note with it: in vivo. In short, it runs like this:
as §1

Series [10] has as its system Mus musculus. Put plainly: Phototoxic effect in UV light irradiated mouse assessed as ear thickness at 140 mg/kg, after 48 hrs relative to control. The note with it: in vivo. Type of series: ADME, organism-based. More on the design: dose 140 mg/kg. The procedure, abridged:
as §1

In series [11] the test system is Mus musculus. Put plainly: Phototoxic effect in UV light irradiated mouse assessed as number of mouse bearing erythema at 140 mg/kg, after 72 hrs relative to control. The series is classed as ADME, organism-based. More on the design: dose 140 mg/kg. The note with it: in vivo. In short, it runs like this: as §2
Series [12] deals with Mus musculus. Put plainly: Phototoxic effect in UV light irradiated mouse assessed as ear thickness at 140 mg/kg, after 72 hrs relative to control. The note with it: in vivo. The series is classed as ADME, organism-based. More on the design: dose 140 mg/kg. In short, it runs like this: as §1
The subject of series [13] is Mus musculus. Put plainly: Phototoxic effect in UV light irradiated mouse assessed as number of mouse bearing erythema at 140 mg/kg, after 96 hrs relative to control. Details: dose 140 mg/kg. The series is classed as ADME, organism-based. The conditions noted are these: in vivo. In short, it runs like this: as §2
Series [14] has as its system Mus musculus. Put plainly: Phototoxic effect in UV light irradiated mouse assessed as number of mouse bearing erythema at 140 mg/kg, after 4 hrs relative to control. Type of series: ADME, organism-based. The note with it: in vivo. Details: dose 140 mg/kg. The procedure, abridged: as §2

`CC1COc2c(N3CCN(Cc4ccc5c(c4)OCO5)CC3)c(F)c([N+](=O)[O-])c3c(=O)c(C(=O)O)cn1c23` (stereo not drawn) had an IC50 in the series on Vero of 119 µM. In addition, the results for the MIC99 in series [1] and in [2] were 1.48 µM (≈ 0.779 µg/mL) and 2.96 µM (≈ 1.56 µg/mL), respectively.
Regarding `CC1COc2c(N3CCSCC3)c(F)cc3c(=O)c(C(=O)O)cn1c23` (stereo not drawn), the IC50 was 110 µM against DNA gyrase subunit A and over 172 µM in the series with Vero. For the same molecule, the MIC99 in [1] is 4.28 µM (≈ 1.56 µg/mL); in series [2] it was 2.14 µM (≈ 0.78 µg/mL).
Take `CC1COc2c(N3CCN(Cc4ccc5c(c4)OCO5)CC3)c(F)cc3c(=O)c(C(=O)O)cn1c23` (stereo not drawn): the results for the MIC99 in series [1] and in series [2] were 26 µM (≈ 12.5 µg/mL) and 6.5 µM (≈ 3.13 µg/mL), respectively.
Molecule `CC1COc2c(N3CCn4cc(C(=O)O)nc4C3)c(F)cc3c(=O)c(C(=O)O)cn1c23` (stereo not drawn) yielded an IC50 in the series with Vero of over 146 µM. Moreover, the MIC99 in [1] was 29.2 µM (≈ 12.5 µg/mL); in series [2] it was 0.91 µM (≈ 0.39 µg/mL).
The corresponding values for `COc1cc2c(cc1OC)CN(c1c(F)c([N+](=O)[O-])c3c(=O)c(C(=O)O)cn4c3c1OCC4C)CC2` (stereo not drawn) are 62.5 µM, 12.5 µM (≈ 6.25 µg/mL) and 1.56 µM (≈ 0.779 µg/mL).
Regarding `CC1CN(c2c(F)cc3c(=O)c(C(=O)O)cn4c3c2OCC4C)CC(C)O1` (stereo not drawn), the values for the IC50 against DNA gyrase subunit A and in the series on Vero were over 133 µM and over 166 µM, respectively. In addition, the MIC99 in series [1] and in series [2] was 4.14 µM (≈ 1.56 µg/mL) each time.
In turn, `CC1COc2c(N3CCC(O)(c4ccc(Cl)cc4)CC3)c(F)c([N+](=O)[O-])c3c(=O)c(C(=O)O)cn1c23` (stereo not drawn) yielded an IC50 in the series with Vero of 60.4 µM. The MIC99 in series [1] was 6.04 µM (≈ 3.13 µg/mL); in [2], 1.51 µM (≈ 0.782 µg/mL).
In the case of `CC1COc2c(N3CCN(C(=O)c4ccco4)CC3)c(F)cc3c(=O)c(C(=O)O)cn1c23` (stereo not drawn), the Activity is given as 0.29 mm in the series on Mus musculus [3]; “Non-toxic” in the series with Mus musculus [4]; 0.3 mm in the series with Mus musculus [5]; 0.29 mm in the series with Mus musculus [6]; “Non-toxic” in the series on Mus musculus [7]; “Non-toxic” with Mus musculus [8]. The Activity with Mus musculus [9] was 0.3 mm; with Mus musculus [10], 0.29 mm; in the series with Mus musculus [11], “Non-toxic”; with Mus musculus [12], 0.29 mm; in the series on Mus musculus [13] it was “Non-toxic”. At DNA gyrase subunit A, this molecule showed an IC50 of over 113 µM. Besides, the figures for the MIC99 in series [1] and in [2] were 3.53 µM (≈ 1.56 µg/mL) and 7.09 µM (≈ 3.13 µg/mL), respectively.
On to `Cc1onc(-c2c(F)cccc2F)c1C(=O)N1CCN(c2c(F)cc3c(=O)c(C(=O)O)cn4c3c2OCC4C)CC1` (stereo not drawn), for which the MIC99 in series [1] stood at 44 µM (≈ 25 µg/mL); in series [2], 11 µM (≈ 6.25 µg/mL).
In the series with Vero, `CC1COc2c(N3CCC4(CC3)OCCO4)c(F)c([N+](=O)[O-])c3c(=O)c(C(=O)O)cn1c23` (stereo not drawn) showed an IC50 of 139 µM. The figures for the MIC99 in [1] and in [2] were 3.47 µM (≈ 1.56 µg/mL) and 0.21 µM (≈ 0.0944 µg/mL), respectively.
For `CC1COc2c(N3CCC(O)(c4ccc(Cl)cc4)CC3)c(F)cc3c(=O)c(C(=O)O)cn1c23` (stereo not drawn), the MIC99 in series [1] was 26.4 µM (≈ 12.5 µg/mL); in [2], 6.62 µM (≈ 3.13 µg/mL).
Regarding `CCn1cc(C(=O)O)c(=O)c2cc(F)c(N3CCNC(C)C3)c(F)c21` (stereo not drawn) [LOMEFLOXACIN], the Activity with Mus musculus [3] was 0.31 mm; in the series on Mus musculus [4], “Toxic”; in the series with Mus musculus [5] it was 0.6 mm; in the series on Mus musculus [6], 0.48 mm; in the series on Mus musculus [14], “Toxic”; with Mus musculus [7] it was “Non-toxic”. The Activity entry in the series with Mus musculus [8] is “Toxic”; in the series on Mus musculus [9], 0.4 mm; in the series with Mus musculus [10] it was 0.53 mm; with Mus musculus [11], “Toxic”; in the series with Mus musculus [12], 0.64 mm; in the series on Mus musculus [13] it was “Toxic”.
With `CC1COc2c(N3CCN(C)C(c4ccccc4)C3)c(F)cc3c(=O)c(C(=O)O)cn1c23` (stereo not drawn), the MIC99 is 114 µM (≈ 50 µg/mL) in series [1] and 14.3 µM (≈ 6.25 µg/mL) in [2].
For `CC1COc2c(N3CCN(C)CC3)c(F)cc3c(=O)c(C(=O)O)cn1c23.Cl` (stereo not drawn), the Activity with Mus musculus [3] worked out at 0.29 mm; in the series on Mus musculus [5] it was 0.35 mm; in the series on Mus musculus [6], 0.29 mm; in the series on Mus musculus [9], 0.32 mm; in the series on Mus musculus [10], 0.3 mm; in the series with Mus musculus [12] it was 0.35 mm.
